According to ChEMBL document CHEMBL1121891, “Structure--activity relationship in cinnamamides. 3. Synthesis and anticonvulsant activity evaluation of some derivatives of (E)- and (Z)-m-(trifluoromethyl)cinnamamide” (J Med Chem, 1981):
Activity calls are given as the source filed them. The rule behind the calls is not given here.

What was measured:
[1] = Lethal dose after peroral administration; type: toxicity, organism-based; conditions: mouse, in vivo, po
Mus musculus [2] = experiment: Compound was evaluated for anticonvulsant activity in mouse after peroral administration.; type: functional; conditions: po
In short: (§1)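 Male albino mice (Icem-CET, SPF Caw), 17–22 g, fasted 9 h; compounds suspended in 0.5% methocel and given by gavage at 0.2 mL/10 g. Antagonism of pentylenetetrazole seizures was scored in groups of 20 per dose, at four or five doses per compound. ED50 was derived by probit analysis with p = 0.05 fiducial limits. Inactives were tested at a single screening dose.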

Mus musculus [3] = experiment: Locomotor activity reduction after peroral administration; type: functional
In short: (§2)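 Irwin observational test in fasted male albino mice given oral suspensions in 0.5% methocel by gavage. Doses were 25, 50, 100, 200, 400 and 800 mg/kg, with signs checked up to 6 h. The value is the dose giving 50% of maximal effect, interpolated graphically from the log dose/peak effect curve.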

Mus musculus [4] = experiment: Compound was evaluated for positional passivity after peroral administration; type: functional; in short: as §2
Mus musculus [5] = experiment: Compound was evaluated for loss of righting reflex after peroral administration; type: functional; in short: as §2
Mus musculus [6] = experiment: Compound was evaluated for tremors after peroral administration; E denotes absent from 25-800 mg/Kg; type: functional, organism-based; in short: as §2
Mus musculus [7] = experiment: Compound was evaluated for minimum effective dose of clonic-type convulsions after peroral administration; E denotes absent from 25-800 mg/Kg; type: functional, organism-based
In short: (§3)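 Fasted male albino mice received oral suspensions in 0.5% methocel by gavage at 25–800 mg/kg during Irwin-type behavioral observation, followed up to 6 h. The value is the minimum effective dose producing clonic-type convulsions.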

Mus musculus [8] = experiment: Compound was evaluated for anticonvulsant activity in mouse after peroral administration; IA is inactive at screening dose; type: functional, organism-based; in short: as §1
Mus musculus [9] = experiment: Compound was evaluated for anticonvulsant activity in mouse after peroral administration; IA is Inactive at the screening dose; type: functional, organism-based; in short: as §1
Mus musculus [10] = experiment: Compound was evaluated for positional passivity after peroral administration; E denotes absent from 25-800 mg/Kg; type: functional, organism-based; in short: as §2
Mus musculus [11] = experiment: Compound was evaluated for anticonvulsant activity in mouse after peroral administration; Not checked; type: functional, organism-based
Mus musculus [12] = experiment: Compound was evaluated for minimum effective dose of clonic-type convulsions after peroral administration; type: functional; conditions: po, read-out: MED; in short: as §3
Mus musculus [13] = experiment: Compound was evaluated for anticonvulsant activity in mouse after peroral administration; inactive at screening dose 100 mg/kg; type: functional, organism-based; parameters: dose 100 mg/kg; in short: as §1
Mus musculus [14] = experiment: Compound was evaluated for tremors after peroral administration; type: functional; in short: as §2
Mus musculus [15] = experiment: Compound was evaluated for positional passivity after peroral administration; H denotes absent from 25-800 mg/Kg; type: functional, organism-based; in short: as §2

| SMILES | LD50 [1] [mg/kg] | ED50 (Mus musculus [2]) [mg/kg] | Locomotor activity (Mus musculus [3]) [mg/kg] | Passivity (Mus musculus [4]) [mg/kg] | Reflex (Mus musculus [5]) [mg/kg] | also measured |
| --- | --- | --- | --- | --- | --- | --- |
| C=CCNC(=O)/C=C(\C)c1ccccc1 | 450 | 65.8 | 150 | 250 | 150 | – |
| CCC1(c2ccccc2)C(=O)N=C([O-])NC1=O.[Na+] (stereo unspecified) [PHENOBARBITAL SODIUM] | – | 6.1 | 180 | 180 | 110 | – |
| C/C(C(N)=O)=C(\C)c1ccccc1 | > 800 | – | 400 | 800 | – | Tremors (Mus musculus [6]): Absent; MED (Mus musculus [7]): Absent; ED50 (Mus musculus [8]): inactive |
| C=CCNC(=O)/C(C)=C/c1ccccc1 | 600 | 53.8 | 200 | 280 | 150 | – |
| C/C(=C\c1cccc(C(F)(F)F)c1)C(=O)NC1CC1 | 700 | 24.1 | 120 | 400 | 150 | – |
| C/C(C(N)=O)=C(/C)c1cccc(C(F)(F)F)c1 | 200 | – | 100 | 85 | 25 | ED50 (Mus musculus [9]): inactive |
| C/C(C(=O)NC1CC1)=C(\C)c1ccc(Br)cc1 | 600 | 52.4 | 300 | 450 | – | Tremors (Mus musculus [6]): Absent; MED (Mus musculus [7]): Absent |
| NC(=O)/C=C/c1cccc(C(F)(F)F)c1 | 600 | 23.2 | 70 | 200 | 70 | – |
| C/C(C(=O)NC1CC1)=C(\C)c1cccc(C(F)(F)F)c1 | > 800 | 65.5 | 800 | – | – | Tremors (Mus musculus [6]): Absent; MED (Mus musculus [7]): Absent; Passivity (Mus musculus [10]): Absent |
| C/C(C(=O)NC1CC1)=C(/C)c1ccc(Cl)cc1 | 300 | 11.4 | 350 | >800 | 150 | – |
| C/C(C(=O)NC1CC1)=C(/C)c1ccccc1 | 500 | 55.9 | 100 | 250 | 150 | – |
| C=CCNC(=O)/C(C)=C(\C)c1cccc(C(F)(F)F)c1 | 400 | – | 150 | 350 | 140 | ED50 (Mus musculus [11]): Not checked |
| O=C(/C=C/c1cccc(C(F)(F)F)c1)NC1CC1 | 700 | 9.6 | 100 | 400 | 100 | – |
| C=CCNC(=O)/C=C/c1ccccc1 | 300 | 52.4 | 150 | 280 | 150 | – |
| C=CCNC(=O)/C(C)=C(\C)c1ccc(Cl)cc1 | 300 | 18.6 | 70 | 90 | 70 | – |
| C/C(C(=O)NC1CC1)=C(\C)c1ccccc1 | 600 | – | 400 | – | – | minimal effective dose (Mus musculus [12]): 400 mg/kg; Passivity (Mus musculus [10]): Absent; ED50 (Mus musculus [13]): inactive; Reflex (Mus musculus [14]): 300 mg/kg |
| C/C(C(N)=O)=C(/C)c1ccc(Cl)cc1 | 550 | 20.9 | 200 | 300 | 150 | – |
| C/C(=C\c1cccc(C(F)(F)F)c1)C(N)=O | 800 | 22.4 | 50 | 250 | 150 | – |
| C=CCNC(=O)/C(C)=C(\C)c1ccccc1 | – | 67 | 130 | 300 | 250 | – |
| O=C1NC(=O)C(c2ccccc2)(c2ccccc2)N1 [PHENYTOIN] | – | 9.11 | 150 | – | 250 | Passivity (Mus musculus [15]): inactive |
| C#CCNC(=O)/C(C)=C(\C)c1cccc(C(F)(F)F)c1 | 170 | 25.1 | 80 | 180 | 110 | – |
| C/C(C(=O)NC1CC1)=C(\C)c1ccc(Cl)cc1 | – | 36.3 | 170 | – | – | MED (Mus musculus [7]): Absent; Passivity (Mus musculus [10]): Absent; Reflex (Mus musculus [14]): 600 mg/kg |
| C#CCNC(=O)/C(C)=C(\C)c1ccc(Cl)cc1 | – | 10.6 | 60 | 400 | 200 | – |
| C/C(C(=O)NC1CC1)=C(/C)c1cccc(C(F)(F)F)c1 | 140 | 17.4 | 80 | 180 | 100 | – |
| C/C(C(N)=O)=C(\C)c1cccc(C(F)(F)F)c1 | 600 | 32.2 | 180 | 250 | – | Tremors (Mus musculus [6]): Absent; MED (Mus musculus [7]): Absent |
